Activity calls are given as the source filed them. The calls are words filed in the database; no cut-off is given here.
Tests used:
Assay type in all cases: functional, organism-based
[1] = system: Trypanosoma brucei brucei; assay: In vivo antitrypanosomal activity against Trypanosoma brucei brucei infected stage-I mouse model of HAT assessed as clearance of peripheral blood parasites at 50 mg/kg, po twice daily for 5 consecutive days measured for 60 days of post infection; settings: time 60.0 day
In short: (§1)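 Mice in groups of three were infected IP with 10^4 T. b. brucei Squib 427 […]. Parasitemia was checked by tail-vein blood microscopy up to 63 dpi, plus SL RNA qPCR on survivors.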

[2] = system: Trypanosoma brucei brucei; assay: In vivo antitrypanosomal activity against Trypanosoma brucei brucei infected stage-I po dosed mouse model of HAT assessed as clearance of parasitemia treated twice daily for 5 consecutive days; settings: dose 6.25-50 mg/kg, time 5.0 day; in short: as §1
[3] = system: Trypanosoma brucei brucei; assay: In vivo antitrypanosomal activity against Trypanosoma brucei brucei infected stage-I mouse model of HAT assessed as clearance of peripheral blood parasites at 50 mg/kg, po twice daily for 5 consecutive days; settings: time 5.0 day; in short: as §1

Structure (SMILES) | Activity [1] | Activity [2] | Activity [3]
CC(C)c1n[nH]c2c(=O)[nH]c(-c3ccc(F)cc3)nc12 | Active | Dose-Dependent Effect | –
Cc1ccc(C(=O)Nc2ccc(S(=O)(=O)O)c3cc(S(=O)(=O)O)cc(S(=O)(=O)O)c23)cc1NC(=O)c1cccc(NC(=O)Nc2cccc(C(=O)Nc3cc(C(=O)Nc4ccc(S(=O)(=O)O)c5cc(S(=O)(=O)O)cc(S(=O)(=O)O)c45)ccc3C)c2)c1 | – | – | Active
